Experimental data collected from several papers.
Target: NUAK family SNF1-like kinase 2 (NUAK2, Homo sapiens, UniProt Q9H093)
Sequence (Q9H093 1-628, as in one of the studies): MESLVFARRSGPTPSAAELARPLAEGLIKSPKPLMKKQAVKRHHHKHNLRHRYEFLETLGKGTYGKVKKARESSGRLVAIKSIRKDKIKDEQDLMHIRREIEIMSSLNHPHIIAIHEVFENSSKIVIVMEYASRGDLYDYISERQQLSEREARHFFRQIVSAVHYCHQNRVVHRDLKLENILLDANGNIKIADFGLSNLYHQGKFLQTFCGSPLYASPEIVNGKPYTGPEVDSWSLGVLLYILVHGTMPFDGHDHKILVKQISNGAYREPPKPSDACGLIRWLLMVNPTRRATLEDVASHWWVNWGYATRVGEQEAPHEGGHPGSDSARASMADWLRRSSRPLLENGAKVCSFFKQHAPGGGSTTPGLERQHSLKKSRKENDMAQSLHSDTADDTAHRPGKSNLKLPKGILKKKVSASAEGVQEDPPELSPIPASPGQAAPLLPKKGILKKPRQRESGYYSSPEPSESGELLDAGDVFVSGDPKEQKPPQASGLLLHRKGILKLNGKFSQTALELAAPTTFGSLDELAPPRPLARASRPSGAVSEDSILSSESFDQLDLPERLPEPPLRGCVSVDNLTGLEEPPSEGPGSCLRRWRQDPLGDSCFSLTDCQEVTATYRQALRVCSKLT

CO[C@@H](C)c1c(Nc2ccc([C@@H](N(C)C(=O)C3CCS(=O)(=O)CC3)C(F)(F)F)cc2)cnc2cc(Cl)nn12
remaining binding (cell-free assay; competition with immobilised ligand; 1 µM): 100%

O=C(c1ccc(Nc2ncc(Cl)c(-c3ccc(Cl)s3)n2)cc1)N1CCC(N2CCCC2)CC1
remaining binding (binding; competition with immobilised ligand; 1 µM): 0.4%

C[C@H]1CCN(c2nccc(-c3cnn4ncccc34)n2)C1
remaining binding (binding; 1 µM): 79%

COc1ncc2cc3ccccc3nc2c1C#N
remaining binding (cell-free assay; competition with immobilised ligand; 5 µM): 100%

CN(CCCC(F)(F)F)c1nccc(-c2cnn3ncccc23)n1
remaining binding (binding; 1 µM): 92%

C[C@@H]1CN(c2ccc3ncc(-c4ccc5[nH]nc(C6CC6)c5c4)n3n2)C[C@H](C)O1
remaining binding (binding; competition with immobilised ligand; 50 nM): 89%

CN(C)c1nccc(-c2cnn3ncccc23)n1
remaining binding (binding; 1 µM): 100%

Nc1c(C(=O)NCc2ccc(C(=O)NCCCC3CCCCC3)cc2)cnn1-c1ccccc1
remaining binding (cell-free assay; competition with immobilised ligand; 0.1 µM): 100%

O=C(NCCCN1CCOCC1)c1ccc(Nc2ncc(Cl)c(-c3ccc(Cl)s3)n2)cc1
remaining binding (binding; competition with immobilised ligand; 1 µM): 0.85%

c1cncc(-c2cccc(Nc3nccc(NC4CCCCC4)n3)c2)c1
remaining binding (binding; competition with immobilised ligand; 10 µM): 17%

CC(C)(C)c1ccc(-c2nc(CBr)nn2-c2cccc(O)c2)cc1
remaining binding (cell-free assay; competition with immobilised ligand; 10 µM): 74%

COc1cnc(Nc2cccc(S(N)(=O)=O)c2)nc1N1CCN(c2ccccc2)CC1
remaining binding (binding; competition with immobilised ligand; 1 µM): 62%

Cn1cc(Cl)c2c(Oc3c(F)cc(Nc4cc(Cl)nc(N)n4)cc3F)ccnc21
remaining binding (cell-free assay; competition with immobilised ligand; 0.1 µM): 85%

N[C@@H]1CCN(c2nccc(-c3cnn4ncccc34)n2)C1
remaining binding (binding; 1 µM): 100%

C[C@H](NC(=O)c1cnc2n1[C@](C)(Cc1ccc(C#N)cc1)C(=O)N2c1cc(Cl)c(F)c(Cl)c1)C(=O)NC1(c2ccccn2)CC1
remaining binding (cell-free assay; competition with immobilised ligand; 1 µM): 100%

O=C(NCC1CCOCC1)c1n[nH]cc1NC(=O)c1c(F)cccc1F
remaining binding (binding; competition with immobilised ligand; 1 µM): 70%

CCCCN(CCCC)C(=O)CN1C[C@@H](c2cc(OC)c3c(c2)OCO3)[C@H](C(=O)O)[C@H]1CC(C)(C)CCC
remaining binding (cell-free assay; competition with immobilised ligand; 1 µM): 100%

CN(C)c1nccc(-c2cnc3ncccn23)n1
remaining binding (binding; 1 µM): 83%

CNC(=O)Nc1ccc2c(c1)CC[C@@]21OC(=O)N(CC(=O)N(Cc2ccc(F)cc2)[C@@H](C)C(F)(F)F)C1=O
remaining binding (cell-free assay; competition with immobilised ligand; 1 µM): 74%

O=C(c1ccc(Nc2nccc(-c3cc4ccccc4s3)n2)cc1)N1CCC(N2CCCC2)CC1
remaining binding (binding; competition with immobilised ligand; 1 µM): 7.6%

COc1cccc(CNC(=O)c2nc3scc(COCc4ccc(C(=O)O)cc4)c3c(=O)[nH]2)c1
remaining binding (cell-free assay; competition with immobilised ligand; 1 µM): 76.4%

CNC(=O)[C@@H]1CC[C@@H](n2c(-c3ccc4cnccc4c3)nc3ccc(C(=O)NCc4cccc(C(N)=O)c4)cc32)C1
remaining binding (binding; competition with immobilised ligand; 1 µM): 100%
